{"source": "ChEMBL document CHEMBL4619772", "about": "(J Med Chem, 2020)", "key": {"[1]": {"assay": "Metabolic stability in human liver microsomes assessed as parent compound remaining after 60 mins in presence of NADPH by HPLC analysis", "type": "ADME, Microsome", "conditions": "read-out: Stability", "in_short": "(§1)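 Stability is reported as % of compound remaining after 60 min incubation in plasma or liver microsomes, relative to t0.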"}, "[2]": {"assay": "Inhibition of pseudotyped HIV/EBOV GP infected in human A549 cells assessed as reduction in virus entry measured after 48 hrs by luciferase reporter gene assay", "type": "cell-based, Ebolavirus", "conditions": "Orthoebolavirus, A549, 48 h"}, "[3]": {"assay": "Selectivity index, ratio of CC50 for human A549 cells to EC50 for HIV/EBOV-GP infected in human A549 cells", "type": "toxicity, cell-based", "conditions": "read-out: Ratio CC50/EC50", "in_short": "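Ratio CC50/EC50. CC50 is A549 cytotoxicity by CellTiter 96 aqueous nonradioactive cell proliferation assay.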"}, "[4]": {"assay": "Metabolic stability in Sprague-Dawley rat pooled plasma assessed as parent compound remaining at 20 uM after 60 mins by HPLC analysis", "type": "ADME, cell-free", "conditions": "read-out: Stability", "in_short": "as §1"}, "Zaire ebolavirus [5]": {"tested_on": "Zaire ebolavirus", "assay": "Antiviral activity against Ebola virus 1976 Mayinga infected in African green monkey Vero cells", "type": "functional, organism-based"}, "Zaire ebolavirus [6]": {"tested_on": "Zaire ebolavirus", "assay": "Antiviral activity against Ebola virus 1976 Mayinga infected in African green monkey Vero cells pretreated for 1 hr followed by virus infection measured after 24 hrs by Hoechst staining-based immunofluorescence assay", "type": "functional, organism-based"}, "[7]": {"assay": "Metabolic stability in Fischer F344 rat liver microsomes assessed as parent compound remaining after 60 mins in presence of NADPH by HPLC analysis", "type": "ADME, Microsome", "conditions": "read-out: Stability", "in_short": "as §1"}, "Marburgvirus [8]": {"tested_on": "Marburgvirus", "assay": "Antiviral activity against Marburg virus Lake Victoria, 2005 Angola infected in African green monkey Vero cells", "type": "functional, organism-based, Lake Victoria marburgvirus", "conditions": "Orthomarburgvirus, Angola2005, Vero"}, "A549 [9]": {"tested_on": "A549", "assay": "Inhibition of pseudotyped HIV/EBOV GP infected in human A549 cells assessed as reduction in virus entry at 12.5 uM measured after 48 hrs by luciferase reporter gene assay relative to control", "type": "cell-based", "conditions": "Ebolavirus", "in_short": "(§2)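 Low-passage A549 cells are infected with HIV-based pseudovirions carrying EBOV or MARV GP and a luciferase reporter, with or without compound at 12.5 μM. […] Toremifene is the positive control.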"}, "[10]": {"assay": "Metabolic stability in human pooled plasma assessed as parent compound remaining at 20 uM after 60 mins by HPLC analysis", "type": "ADME, cell-free", "conditions": "read-out: Stability", "in_short": "as §1"}, "A549 [11]": {"tested_on": "A549", "assay": "Inhibition of pseudotyped HIV/MARV GP infected in human A549 cells assessed as reduction in virus entry at 12.5 uM measured after 48 hrs by luciferase reporter gene assay relative to control", "type": "cell-based", "conditions": "Marburgvirus", "in_short": "as §2"}, "[12]": {"assay": "Inhibition of pseudotyped HIV/MARV GP infected in human A549 cells assessed as reduction in virus entry measured after 48 hrs by luciferase reporter gene assay", "type": "cell-based, Marburgvirus", "conditions": "Orthomarburgvirus, A549, 48 h"}, "Zaire ebolavirus [13]": {"tested_on": "Zaire ebolavirus", "assay": "Antiviral activity against Ebola virus 1976 Mayinga infected in human HeLa cells pretreated for 1 hr followed by virus infection measured after 24 hrs by Hoechst staining-based immunofluorescence assay", "type": "functional, organism-based"}, "[14]": {"assay": "Selectivity index, ratio of CC50 for African green monkey Vero cells to EC50 for Ebola virus 1976 Mayinga infected in African green monkey Vero cells", "type": "toxicity", "conditions": "read-out: Ratio CC50/EC50"}, "Marburgvirus [15]": {"tested_on": "Marburgvirus", "assay": "Antiviral activity against Marburg virus Lake Victoria, 2005 Angola infected in human HeLa cells pretreated for 1 hr followed by virus infection measured after 24 hrs by Hoechst staining-based immunofluorescence assay", "type": "functional, organism-based, Lake Victoria marburgvirus", "conditions": "Orthomarburgvirus, Angola2005, HeLa"}, "Cytochrome P450 2C9 [16]": {"target": "T1, Cytochrome P450 2C9 (Homo sapiens, UniProt P11712)", "T1 sequence (P11712 whole entry)": "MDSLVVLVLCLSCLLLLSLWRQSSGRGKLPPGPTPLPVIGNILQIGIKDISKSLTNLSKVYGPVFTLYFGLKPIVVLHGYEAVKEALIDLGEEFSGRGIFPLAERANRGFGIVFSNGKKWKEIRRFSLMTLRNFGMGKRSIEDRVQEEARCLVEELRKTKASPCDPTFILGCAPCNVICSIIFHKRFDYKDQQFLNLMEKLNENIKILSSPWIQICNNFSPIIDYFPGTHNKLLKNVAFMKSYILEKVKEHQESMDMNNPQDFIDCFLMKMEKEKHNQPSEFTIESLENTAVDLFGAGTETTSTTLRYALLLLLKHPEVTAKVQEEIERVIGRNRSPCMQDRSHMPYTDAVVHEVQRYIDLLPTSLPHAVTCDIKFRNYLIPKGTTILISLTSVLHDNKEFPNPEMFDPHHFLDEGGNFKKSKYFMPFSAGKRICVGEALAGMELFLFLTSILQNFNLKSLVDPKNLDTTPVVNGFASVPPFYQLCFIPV", "assay": "Inhibition of recombinant human CYP2C9 expressed in baculovirus infected insect cell microsomes using fluorescent substrate in presence of NADPH by fluorescence assay", "type": "ADME", "in_short": "(§3)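 CYP2C9 inhibition IC50 is determined with 30 μM sulfaphenazole as positive inhibitor control, from three replicates; errors are estimated <10%.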"}, "[17]": {"assay": "Selectivity index, ratio of CC50 for human HeLa cells to EC50 for Ebola virus 1976 Mayinga in human HeLa cells", "type": "toxicity, cell-based", "conditions": "read-out: Ratio CC50/EC50"}, "Cytochrome P450 3A4 [18]": {"target": "T2, Cytochrome P450 3A4 (Homo sapiens, UniProt P08684)", "T2 sequence (P08684 whole entry)": "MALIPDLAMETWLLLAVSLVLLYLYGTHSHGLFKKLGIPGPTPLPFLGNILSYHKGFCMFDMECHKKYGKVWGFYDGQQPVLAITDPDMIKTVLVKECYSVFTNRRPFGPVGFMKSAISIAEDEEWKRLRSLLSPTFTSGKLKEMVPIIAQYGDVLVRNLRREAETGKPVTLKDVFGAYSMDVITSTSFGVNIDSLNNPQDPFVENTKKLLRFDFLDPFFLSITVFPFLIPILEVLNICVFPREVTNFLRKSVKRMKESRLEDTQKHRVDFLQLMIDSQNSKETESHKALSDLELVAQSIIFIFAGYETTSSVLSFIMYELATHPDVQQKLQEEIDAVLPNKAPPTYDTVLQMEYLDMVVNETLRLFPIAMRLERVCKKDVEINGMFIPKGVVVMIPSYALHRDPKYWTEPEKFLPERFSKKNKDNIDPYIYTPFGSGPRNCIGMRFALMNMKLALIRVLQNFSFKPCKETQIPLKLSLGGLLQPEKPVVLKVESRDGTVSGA", "assay": "Inhibition of recombinant human CYP3A4 expressed in baculovirus infected insect cell microsomes using fluorescent substrate in presence of NADPH by fluorescence assay", "type": "ADME", "in_short": "(§4)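 CYP3A4 inhibition IC50 is determined with 10 μM quinidine as positive inhibitor control, from three replicates; errors are estimated <10%.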"}, "Cytochrome P450 3A4 [19]": {"target": "T2, Cytochrome P450 3A4", "assay": "Inhibition of recombinant human CYP3A4 expressed in baculovirus infected insect cell microsomes using vivid DBOMF as substrate preincubated for 10 mins followed by substrate addition and measured after 25 mins in presence of […] by fluorescence assay", "type": "ADME", "in_short": "as §4"}, "Cytochrome P450 2C9 [20]": {"target": "T1, Cytochrome P450 2C9", "assay": "Inhibition of recombinant human CYP2C9 expressed in baculovirus infected insect cell microsomes using vivid BOMF as substrate preincubated for 10 mins followed by substrate addition and measured after 25 mins in presence of […] by fluorescence assay", "type": "ADME", "in_short": "as §3"}}, "data": [{"smiles": "COC(=O)c1ccc(NC(=O)c2ccc(CN3CCCCC3)cc2)cc1", "values": [{"measurement": "remaining at 1 h", "setting": "[1]", "result": 54, "unit": "%"}, {"measurement": "EC50", "setting": "[2]", "result": 9.86, "unit": "µM"}, {"measurement": "selectivity ratio", "setting": "[3]", "result": 15}, {"measurement": "remaining at 1 h, 20 µM", "setting": "[4]", "result": 78, "unit": "%"}, {"measurement": "EC50", "setting": "Zaire ebolavirus [5]", "result": "< 10", "unit": "µM"}, {"measurement": "EC50", "setting": "Zaire ebolavirus [6]", "result": 2.83, "unit": "µM"}, {"measurement": "remaining at 1 h", "setting": "[7]", "result": 0, "unit": "%"}, {"measurement": "EC50", "setting": "Marburgvirus [8]", "result": "< 10", "unit": "µM"}, {"measurement": "inhibition", "setting": "A549 [9]", "result": 74, "unit": "%"}, {"measurement": "remaining at 1 h, 20 µM", "setting": "[10]", "result": 63, "unit": "%"}, {"measurement": "inhibition", "setting": "A549 [11]", "result": 90.7, "unit": "%"}, {"measurement": "EC50", "setting": "[12]", "result": 0.53, "unit": "µM"}, {"measurement": "EC50", "setting": "Zaire ebolavirus [13]", "result": "> 25", "unit": "µM"}, {"measurement": "selectivity ratio", "setting": "[14]", "result": 35}]}, {"smiles": "CC1CCN(c2ccc(NC(=O)c3ccc(CN4CCOCC4)cc3)cc2C(F)(F)F)CC1", "values": [{"measurement": "EC50", "setting": "Marburgvirus [15]", "result": 0.82, "unit": "µM"}, {"measurement": "IC50", "setting": "Cytochrome P450 2C9 [16]", "result": 4.98, "unit": "µM"}, {"measurement": "remaining at 1 h", "setting": "[1]", "result": 64, "unit": "%"}, {"measurement": "EC50", "setting": "[2]", "result": 0.012, "unit": "µM"}, {"measurement": "selectivity ratio", "setting": "[3]", "result": 2090}, {"measurement": "remaining at 1 h, 20 µM", "setting": "[4]", "result": 89, "unit": "%"}, {"measurement": "remaining at 1 h", "setting": "[7]", "result": 75, "unit": "%"}, {"measurement": "inhibition", "setting": "A549 [9]", "result": 99.3, "unit": "%"}, {"measurement": "remaining at 1 h, 20 µM", "setting": "[10]", "result": 100, "unit": "%"}, {"measurement": "inhibition", "setting": "A549 [11]", "result": 92.3, "unit": "%"}, {"measurement": "selectivity ratio", "setting": "[17]", "result": 58}, {"measurement": "EC50", "setting": "[12]", "result": 0.18, "unit": "µM"}, {"measurement": "EC50", "setting": "Zaire ebolavirus [13]", "result": 0.31, "unit": "µM"}, {"measurement": "IC50", "setting": "Cytochrome P450 3A4 [18]", "result": "> 100", "unit": "µM"}]}, {"smiles": "O=C(Nc1ccc(SC(F)(F)F)c(Cl)c1)c1ccc(CN2CCCCC2)cc1", "values": [{"measurement": "EC50", "setting": "Marburgvirus [15]", "result": 2.4, "unit": "µM"}, {"measurement": "remaining at 1 h", "setting": "[1]", "result": 90, "unit": "%"}, {"measurement": "EC50", "setting": "[2]", "result": 1.27, "unit": "µM"}, {"measurement": "IC50", "setting": "Cytochrome P450 3A4 [19]", "result": 15.1, "unit": "µM"}, {"measurement": "selectivity ratio", "setting": "[3]", "result": 5}, {"measurement": "remaining at 1 h, 20 µM", "setting": "[4]", "result": 88, "unit": "%"}, {"measurement": "IC50", "setting": "Cytochrome P450 2C9 [20]", "result": 4.49, "unit": "µM"}, {"measurement": "remaining at 1 h", "setting": "[7]", "result": 94, "unit": "%"}, {"measurement": "inhibition", "setting": "A549 [9]", "result": 99.9, "unit": "%"}, {"measurement": "remaining at 1 h, 20 µM", "setting": "[10]", "result": 100, "unit": "%"}, {"measurement": "inhibition", "setting": "A549 [11]", "result": 99.8, "unit": "%"}, {"measurement": "selectivity ratio", "setting": "[17]", "result": 14}, {"measurement": "EC50", "setting": "[12]", "result": 1.61, "unit": "µM"}, {"measurement": "EC50", "setting": "Zaire ebolavirus [13]", "result": 1.12, "unit": "µM"}]}, {"smiles": "CC(C)(C)c1ccc(NC(=O)c2ccc(CN3CCCCC3)cc2)c(C(C)(C)C)c1", "values": [{"measurement": "EC50", "setting": "Marburgvirus [15]", "result": 2, "unit": "µM"}, {"measurement": "remaining at 1 h", "setting": "[1]", "result": 17, "unit": "%"}, {"measurement": "EC50", "setting": "[2]", "result": 0.48, "unit": "µM"}, {"measurement": "IC50", "setting": "Cytochrome P450 3A4 [19]", "result": "> 100", "unit": "µM"}, {"measurement": "selectivity ratio", "setting": "[3]", "result": 76}, {"measurement": "remaining at 1 h, 20 µM", "setting": "[4]", "result": 82, "unit": "%"}, {"measurement": "IC50", "setting": "Cytochrome P450 2C9 [20]", "result": 18.6, "unit": "µM"}, {"measurement": "remaining at 1 h", "setting": "[7]", "result": 99, "unit": "%"}, {"measurement": "inhibition", "setting": "A549 [9]", "result": 99.5, "unit": "%"}, {"measurement": "remaining at 1 h, 20 µM", "setting": "[10]", "result": 85, "unit": "%"}, {"measurement": "inhibition", "setting": "A549 [11]", "result": 85, "unit": "%"}, {"measurement": "selectivity ratio", "setting": "[17]", "result": 227}, {"measurement": "EC50", "setting": "[12]", "result": 2.34, "unit": "µM"}, {"measurement": "EC50", "setting": "Zaire ebolavirus [13]", "result": 0.59, "unit": "µM"}]}, {"smiles": "O=C(Nc1ccc(C23CC4CC(CC(C4)C2)C3)cc1)c1ccc(CN2CCOCC2)cc1", "values": [{"measurement": "EC50", "setting": "Marburgvirus [15]", "result": 0.52, "unit": "µM"}, {"measurement": "IC50", "setting": "Cytochrome P450 2C9 [16]", "result": 3.14, "unit": "µM"}, {"measurement": "remaining at 1 h", "setting": "[1]", "result": 34, "unit": "%"}, {"measurement": "EC50", "setting": "[2]", "result": 0.018, "unit": "µM"}, {"measurement": "selectivity ratio", "setting": "[3]", "result": 5440}, {"measurement": "remaining at 1 h, 20 µM", "setting": "[4]", "result": 86, "unit": "%"}, {"measurement": "remaining at 1 h", "setting": "[7]", "result": 57, "unit": "%"}, {"measurement": "inhibition", "setting": "A549 [9]", "result": 99, "unit": "%"}, {"measurement": "remaining at 1 h, 20 µM", "setting": "[10]", "result": 86, "unit": "%"}, {"measurement": "inhibition", "setting": "A549 [11]", "result": 72.5, "unit": "%"}, {"measurement": "selectivity ratio", "setting": "[17]", "result": 134}, {"measurement": "EC50", "setting": "[12]", "result": 2.79, "unit": "µM"}, {"measurement": "EC50", "setting": "Zaire ebolavirus [13]", "result": 0.83, "unit": "µM"}, {"measurement": "IC50", "setting": "Cytochrome P450 3A4 [18]", "result": "> 100", "unit": "µM"}]}]}
